Laboratory results taken from ChEMBL document CHEMBL2086325, “Suppression of autoimmune arthritis by Celastrus-derived Celastrol through modulation of pro-inflammatory chemokines” (Bioorg Med Chem, 2012).
Activity calls are given as the source filed them. The calls are words filed in the database; no cut-off is given here.

Experiments:
Rattus norvegicus [1] = assay: (§1) Antiarthritic effect in Lewis rat adjuvant-induced arthritis model synovial infiltrating cells restimulated with sonicated Mtb post isolation assessed as reduction in IL-1beta production at 200 ug, ip starting from arthritis onset and continued uninterrupted until study end by cytokine multiplex assay; type: functional, organism-based
In short: (§2)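 Male Lewis rats were immunized s.c. with heat-killed Mtb H37Ra (1.5 mg/rat) in mineral oil. From arthritis onset they received 200 μg/rat i.p. daily (DMSO stock diluted in PBS); controls got 1.2% DMSO in PBS. On d 18, draining lymph node or synovial-infiltrating cells were cultured at 1.5 × 10^6/well in 2% FBS medium ± sonicated Mtb (10 μg/ml) for 24 h. Supernatants were analysed by multiplex.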

Rattus norvegicus [2] = assay: Antiarthritic effect in Lewis rat adjuvant-induced arthritis model serum assessed as reduction in IL6 production at 200 ug, ip starting from arthritis onset and continued uninterrupted until study end by cytokine multiplex assay; type: functional, organism-based
In short: (§3)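 Arthritic Lewis rats (Mtb 1.5 mg s.c. in mineral oil) were given 200 μg/rat i.p. daily from onset until the day before harvest; controls received DMSO/PBS vehicle. On d 18, blood was taken by cardiac puncture after euthanasia and serum stored at −80 °C. Serum pooled from 4 rats was assayed in triplicate by multiplex.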

Rattus norvegicus [3] = species: Rattus norvegicus; assay: Increase in CCR1 protein surface expression in sonicated Mtb-stimulated spleen adherent cells isolated from Lewis rat adjuvant-induced arthritis model pre-incubated with 0.1 to 0.3 uM compound before stimulation with sonicated Mtb for 24 hrs by flow cytometry; type: functional, tissue-based
In short: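 Spleen adherent cells from arthritic rats were stimulated 24 h with sonicated Mtb in vitro, with or without compound. Cells were detached with TrypLE for 10 min, washed, and surface-stained 30 min with anti-CD11b/c PerCP-eFluor 710 and cross-reactive anti-human CCR1 Alexa Fluor 647. Cells were fixed in 1% formaldehyde and analysed by flow cytometry, with IgG2a/IgG2b isotype controls.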

Rattus norvegicus [4] = assay: Antiarthritic effect in Lewis rat adjuvant-induced arthritis model spleen adherent cells restimulated with sonicated Mtb post isolation assessed as reduction in CCR2 expression at 200 ug, ip starting from arthritis onset and continued uninterrupted until study end by qPCR; type: functional, organism-based
In short: (§4)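 From onset of Mtb-induced arthritis, rats received 200 μg/rat i.p. daily or vehicle. Spleen adherent cells harvested on d 18 (1.5–2.0 × 10^6 cells/well) were cultured in medium or with sonicated Mtb (10 μg/ml) for 24 h. Receptor mRNA was quantified by qPCR after TRIzol RNA isolation and cDNA synthesis, normalized to HGPRT and reported as relative message.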

Rattus norvegicus [5] = assay: as §1, with “MIP-1alpha” for “IL-1beta”; type: functional, organism-based; in short: as §2
Rattus norvegicus [6] = assay: Antiarthritic effect in Lewis rat adjuvant-induced arthritis model spleen adherent cells restimulated with sonicated Mtb post isolation assessed as reduction in RANTES production at 200 ug, ip starting from arthritis onset and continued uninterrupted until study end by cytokine multiplex assay; type: functional, organism-based
In short: (§5)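 Mtb-immunized male Lewis rats were dosed 200 μg/rat i.p. daily from arthritis onset (vehicle: 1.2% DMSO/PBS). Spleen adherent cells were prepared on d 18, plated at 1.5 × 10^6/well in 2% FBS medium and restimulated with sonicated Mtb (10 μg/ml) for 24 h. Supernatant chemokines and cytokines were measured by Luminex multiplex. Mean ± SD of triplicates from 4–5 rats.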

Rattus norvegicus [7] = species: Rattus norvegicus; assay: Increase in CCR1 expression in sonicated Mtb-stimulated spleen adherent cells isolated from Lewis rat adjuvant-induced arthritis model pre-incubated with compound before stimulation with sonicated Mtb for 24 hrs by qPCR; type: functional, tissue-based
In short: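 Spleen adherent cells (1.5–2.0 × 10^6 cells/well) came from an untreated arthritic Lewis rat. They were restimulated 24 h with sonicated Mtb (10 μg/ml) with or without compound at 0.1 and 0.3 μM. CCR1 mRNA was measured by qPCR, normalized to HPRT and expressed as relative message.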

Rattus norvegicus [8] = species: Rattus norvegicus; assay: Antiarthritic effect in IL-1beta-stimulatedspleen adherent cells isolated from Lewis rat adjuvant-induced arthritis model assessed as reduction in MCP1 production pre-incubated with compound for 30 mins before stimulation with IL-1beta for 48 hrs by multiplex assay; type: functional, tissue-based; details: Spleen
Rattus norvegicus [9] = assay: Antiarthritic effect in Lewis rat adjuvant-induced arthritis model spleen adherent cells restimulated with sonicated Mtb post isolation assessed as reduction in IL6 production at 200 ug, ip starting from arthritis onset and continued uninterrupted until study end by cytokine multiplex assay; type: functional, organism-based; in short: as §5
Rattus norvegicus [10] = assay: Antiarthritic effect in Lewis rat adjuvant-induced arthritis model lymph node cells restimulated with sonicated Mtb post isolation assessed as reduction in MIP-1alpha production at 200 ug, ip starting from arthritis onset and continued uninterrupted until study end by cytokine multiplex assay; type: functional, organism-based; in short: as §2
Rattus norvegicus [11] = species: Rattus norvegicus; assay: Antiarthritic effect in IL-1beta-stimulatedspleen adherent cells isolated from Lewis rat adjuvant-induced arthritis model assessed as reduction in MIP-1alpha production pre-incubated with compound for 30 mins before stimulation with IL-1beta for 48 hrs by multiplex assay; type: functional, tissue-based; details: Spleen
Rattus norvegicus [12] = assay: Toxicity in Lewis rat adjuvant-induced arthritis model serum assessed as increase in MCP1 production at 200 ug, ip starting from arthritis onset and continued uninterrupted until study end by cytokine multiplex assay; type: organism-based; details: in vivo; in short: as §3
Rattus norvegicus [13] = assay: Antiarthritic effect in Lewis rat adjuvant-induced arthritis model spleen adherent cells restimulated with sonicated Mtb post isolation assessed as reduction in CCR6 expression at 200 ug, ip starting from arthritis onset and continued uninterrupted until study end by qPCR; type: functional, organism-based; in short: as §4
Rattus norvegicus [14] = assay: Increase in CCR1 expression in Lewis rat adjuvant-induced arthritis model spleen adherent cells restimulated with sonicated Mtb post isolation at 200 ug, ip starting from arthritis onset and continued uninterrupted until study end by qPCR relative baseline expression; type: functional, organism-based; in short: as §4
Rattus norvegicus [15] = assay: Antiarthritic effect in Lewis rat adjuvant-induced arthritis model lymph node cells restimulated with sonicated Mtb post isolation assessed as reduction in IL6 production at 200 ug, ip starting from arthritis onset and continued uninterrupted until study end by cytokine multiplex assay; type: functional, organism-based; in short: as §2
Rattus norvegicus [16] = assay: Antiarthritic effect in Lewis rat adjuvant-induced arthritis model spleen adherent cells restimulated with sonicated Mtb post isolation assessed as reduction in GRO/KC production at 200 ug, ip starting from arthritis onset and continued uninterrupted until study end by cytokine multiplex assay; type: functional, organism-based; in short: as §5
Rattus norvegicus [17] = assay: Antiarthritic effect in Lewis rat adjuvant-induced arthritis model spleen adherent cells restimulated with sonicated Mtb post isolation assessed as reduction in CCR5 expression at 200 ug, ip starting from arthritis onset and continued uninterrupted until study end by qPCR; type: functional, organism-based; in short: as §4
Rattus norvegicus [18] = assay: Antiarthritic effect in Lewis rat adjuvant-induced arthritis model spleen adherent cells restimulated with sonicated Mtb post isolation assessed as reduction in MCP1 production at 200 ug, ip starting from arthritis onset and continued uninterrupted until study end by cytokine multiplex assay; type: functional, organism-based; in short: as §5
Rattus norvegicus [19] = assay: Antiarthritic effect in Lewis rat adjuvant-induced arthritis model spleen adherent cells restimulated with sonicated Mtb post isolation assessed as reduction in IL-1beta production at 200 ug, ip starting from arthritis onset and continued uninterrupted until study end by cytokine multiplex assay; type: functional, organism-based; in short: as §5
Rattus norvegicus [20] = assay: Antiarthritic effect in Lewis rat adjuvant-induced arthritis model synovial infiltrating cells restimulated with sonicated Mtb post isolation assessed as reduction in IL6 production at 200 ug, ip starting from arthritis onset and continued uninterrupted until study end by cytokine multiplex assay; type: functional, organism-based; in short: as §2

**Q.** With CC1=C(O)C(=O)C=C2C1=CC=C1[C@@]2(C)CC[C@@]2(C)[C@@H]3C[C@](C)(C(=O)O)CC[C@]3(C)CC[C@]12C [CELASTROL] as the compound, how does the Activity (Rattus norvegicus [1]) read?
**A.** inactive

**Q.** And the Activity (Rattus norvegicus [2])?
**A.** inactive

**Q.** What about the Activity (Rattus norvegicus [3]) of the same compound?
**A.** Active

**Q.** And the Activity (Rattus norvegicus [4])?
**A.** Active

**Q.** And the Activity (Rattus norvegicus [5])?
**A.** inactive

**Q.** What about the Activity (Rattus norvegicus [6]) of the same compound?
**A.** Active

**Q.** What about the Activity (Rattus norvegicus [7]) of the same compound?
**A.** Dose-dependent effect

**Q.** What about the Activity (Rattus norvegicus [8]) of the same compound?
**A.** Dose-dependent effect

**Q.** And the Activity (Rattus norvegicus [9])?
**A.** inactive

**Q.** What about the Activity (Rattus norvegicus [10]) of the same compound?
**A.** inactive

**Q.** And the Activity (Rattus norvegicus [11])?
**A.** Dose-dependent effect

**Q.** And the Activity (Rattus norvegicus [12])?
**A.** Toxic

**Q.** And the Activity (Rattus norvegicus [13])?
**A.** Active

**Q.** What about the Activity (Rattus norvegicus [14]) of the same compound?
**A.** Active

**Q.** What about the Activity (Rattus norvegicus [15]) of the same compound?
**A.** inactive

**Q.** What about the Activity (Rattus norvegicus [16]) of the same compound?
**A.** Active

**Q.** What about the Activity (Rattus norvegicus [17]) of the same compound?
**A.** Active

**Q.** And the Activity (Rattus norvegicus [18])?
**A.** Active

**Q.** What about the Activity (Rattus norvegicus [19]) of the same compound?
**A.** Active

**Q.** What about the Activity (Rattus norvegicus [20]) of the same compound?
**A.** inactive
